SUMO1-SIM PPI: alters human SUMO1 binding to SIM partners; SUMO1 binding to a labelled peptide, TR-FRET, 1 h; inhibition, % at 20 µM; 0.33% of 360,000 active; P63165; AID 602429; in the data active = inhibition above about 37%
STEP inh: STEP (human) phosphatase inhibition | 0.25% of 360,000 active | inhibition, % at 20 µM | recombinant STEP, OMFP fluorogenic substrate, fluorescence | P54829 | AID 588621;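 active = inhibition at 20 µM, scaled per plate between control wells, above about 37%, limit read from the data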;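 note: 0% = DMSO with enzyme and substrate and 100% = substrate only without enzyme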
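Assay system: isolated STEP enzyme / Timing: 20 min at room temperature, dark / Doses: 20 µM, 1% DMSO / Technique: fluorescence intensity, excitation 480 nm, emission 540 nm / Reagent: fluorogenic phosphatase substrate OMFP at 25 µM final / Measure: percent inhibition scaled to no-enzyme and uninhibited-enzyme controls, plate-pattern corrected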
LMPTP inh: blocks human LMPTP phosphatase. inhibition, % at 20 µM. 0.22% of 360,000 active. recombinant LMPTP-A, OMFP fluorogenic substrate, fluorescence intensity. P24666;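 active = compounds that cut the enzyme signal by at least half of the control window in the single-dose screen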;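 note: plate controls were DMSO wells with enzyme plus substrate for no effect and substrate without enzyme for full effect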
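test system = LMPTP-A | amount = 0.625 nM LMPTP-A final | reagent = fluorogenic phosphatase substrate OMFP at 400 µM final | incubation = 50 min at room temperature | benchmarks = no-enzyme low control, uninhibited high control | medium = Bis-Tris pH 6.0, DTT, detergent | signal = fluorescence intensity of OMFP turnover product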
Scp-1 inhibitor: inhibitors of human Scp-1 phosphatase. Q9GZU7. Recombinant Scp1, phosphopeptide, malachite green phosphate absorbance. inhibition, % at 20 µM. 0.88% of 340,000 active;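 active = inhibition above about 50% at 20 µM, limit read from the data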;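 note: plate controls were DMSO wells with enzyme for no effect and wells lacking enzyme for full effect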
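Test system: SCP-1 phosphatase catalytic domain, residues 76-261 | Compound dosing: One concentration, 20 µM, with 1.0% DMSO | Schedule: 45 min room-temperature reaction, 5 min colour, 30 min stabiliser | Detection: Absorbance at 630 nm | Read-out basis: % inhibition of SCP-1 phosphate liberation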
DNMT1 inh: blocks human DNA methyltransferase DNMT1. inhibition (reported as % activation of signal), % at 10 µM. P26358. 0.83% of 360,000 active. DNMT1 molecular beacon, Hinp1I cleavage, fluorescence; in the data active = inhibition above about 50%
Target sequence (P26358 504-1616 limits assumed): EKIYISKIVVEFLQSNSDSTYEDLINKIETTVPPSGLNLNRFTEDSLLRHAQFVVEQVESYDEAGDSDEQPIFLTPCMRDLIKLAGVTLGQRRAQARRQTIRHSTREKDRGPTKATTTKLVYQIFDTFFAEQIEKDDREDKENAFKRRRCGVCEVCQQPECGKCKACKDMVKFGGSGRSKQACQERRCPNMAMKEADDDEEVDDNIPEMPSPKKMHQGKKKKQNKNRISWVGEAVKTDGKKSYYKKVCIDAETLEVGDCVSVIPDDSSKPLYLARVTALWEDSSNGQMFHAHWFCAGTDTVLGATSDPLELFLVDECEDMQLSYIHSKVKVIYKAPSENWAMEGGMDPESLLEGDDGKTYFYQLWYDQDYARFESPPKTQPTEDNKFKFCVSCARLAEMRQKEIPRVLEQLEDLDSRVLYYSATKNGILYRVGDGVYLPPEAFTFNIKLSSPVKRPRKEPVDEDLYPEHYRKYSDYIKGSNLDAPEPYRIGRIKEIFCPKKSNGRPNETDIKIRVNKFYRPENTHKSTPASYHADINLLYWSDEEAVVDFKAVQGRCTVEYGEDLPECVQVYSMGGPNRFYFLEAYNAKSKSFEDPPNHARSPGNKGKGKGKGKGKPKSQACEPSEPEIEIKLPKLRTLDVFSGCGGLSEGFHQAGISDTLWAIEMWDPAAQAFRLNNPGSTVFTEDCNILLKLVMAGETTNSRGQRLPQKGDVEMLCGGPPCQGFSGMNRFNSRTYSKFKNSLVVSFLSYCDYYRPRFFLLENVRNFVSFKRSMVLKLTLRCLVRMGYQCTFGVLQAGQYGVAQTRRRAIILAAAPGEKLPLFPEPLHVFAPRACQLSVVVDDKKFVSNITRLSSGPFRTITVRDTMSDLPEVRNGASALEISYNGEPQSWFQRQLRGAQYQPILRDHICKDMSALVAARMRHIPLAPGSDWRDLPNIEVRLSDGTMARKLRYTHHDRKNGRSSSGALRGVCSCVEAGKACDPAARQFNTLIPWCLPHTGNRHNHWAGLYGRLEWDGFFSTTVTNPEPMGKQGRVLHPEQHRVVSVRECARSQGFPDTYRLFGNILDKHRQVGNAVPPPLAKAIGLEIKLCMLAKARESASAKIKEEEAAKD
DNMT1 inh conf: DNMT1 inhibition confirmation, single concentration; shares compounds with DNMT1 inh; DNMT1 molecular beacon HinP1I cleavage, fluorescence; inhibition, % at 10 µM; 8% of 2,300 active;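 active = average inhibition of at least 30% in the single-concentration confirmation test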
DNMT1 interf: beacon fluorescence artifact counter-screen; 1% of 2,300 active; shares compounds with DNMT1 inh; activation (fluorescence interference), % at 10 µM; DNMT1 molecular beacon spectral interference counterscreen, fluorescence 485/520;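 active = activation of at least 30% at 10 µM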;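 note: DNMT1 catalytic domain with a HinP1I cleavage step and a FAM/dabcyl DNA beacon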
The depositor's hits bear a star; x = not tested or not shown. Compounds with a hit are over-represented: about 1.7% of the library has one in this group of screens.

SMILES	SUMO1-SIM PPI	STEP inh	LMPTP inh	Scp-1 inhibitor	DNMT1 inh	DNMT1 inh conf	DNMT1 interf
O=C(Oc1ccccc1C(=S)N1CCOCC1)c1cccc([N+](=O)[O-])c1	-33	-1	0	-2	1	x	x
COC(=O)c1c(C)[nH]c(C(=O)NCc2ccco2)c1C	2	-4	0	-4	2	x	x
COc1ccc(/C=N/NC(=O)c2ccc(NC(C)=O)cc2)cc1COc1ccc(F)cc1F	14	1	7	24	77*	-2	-6
COc1ccc(Cl)cc1NC(=O)CN(C)C(=O)CCNC(=O)c1ccccc1OC	-2	0	-2	-6	0	x	x
CCNc1ccc(Br)cc(C(=O)/C=C/c2ccc(Cl)cc2)c1=O	20	2	22	-17	66*	4	1
CC1CC2CCCC(O)=C2C(=O)O1 (configuration not stated)	2	1	-2	7	1	x	x
Cc1ccc(S(=O)(=O)Nc2cccc3c2O[C@H](CN(C)C(=O)Nc2ccc(C(F)(F)F)cc2)[C@@H](C)CN([C@H](C)CO)C3=O)cc1	4	-2	3	-17	-2	x	x
Cc1ccc(C)c(N2CCN(C(=O)Cn3c(=O)oc4cc(S(=O)(=O)N5CCCC5)ccc43)CC2)c1	2	0	1	1	-6	x	x
COc1ccc(-c2csc(NC(=S)NC(=O)c3cccs3)n2)cc1Br	-1	-1	2	-13	-3	x	x
O=C(COc1cccc(Br)c1)NN=C1c2ccccc2-c2ccccc21	-5	0	2	-34	54*	0	-5
CC(C)(C)c1ccc(OCC(=O)Nc2ccc(-c3nc4cccnc4o3)cc2)cc1	3	0	6	18	55*	0	2
N#Cc1c(-c2cccc(Br)c2)cc(-c2ccco2)[nH]c1=O	29	2	25	-6	87*	10	14
CC(C)CCNC(=O)c1cc(-c2ccco2)nc2ccccc12	-7	0	0	-4	-4	x	x
O=C(Nc1ccc(N2CCCC2)cc1)c1ccc2ccccc2c1	1	7	7	-3	61*	3	2
Cc1ccc(COC(=O)Cc2coc3cc(O)ccc23)cc1	9	0	4	-7	2	x	x
O=C(N/N=C/c1ccc([N+](=O)[O-])cc1)c1cc(-c2ccc3c(c2)OCO3)n[nH]1	14	1	4	-8	50*	0	-6
Cc1ccc([C@H]2C[C@H](n3cc(COC(=O)c4ccccc4)nn3)[C@@H](O)CN2C(=O)C2CCCCC2)cc1	2	2	1	x	-3	x	x
CCOc1ccc(NC(=O)C2CCN(S(=O)(=O)CC)CC2)cc1	-2	0	0	-4	60*	5	4
Cc1ccc(C)n1/N=C1/NC(=O)CS1	30	8	0	8	90*	3	2
COc1ccc(C(CC(=O)N2CCOCC2)c2c(OC)cc(OC)c3c(-c4ccccc4)cc(=O)oc23)cc1 (configuration not stated)	-4	0	5	35	74*	3	-2
O=c1[nH]c(C(Cl)Cl)nc2sc3c(c12)CCN(Cc1ccccc1)C3	25	0	77*	-2	87*	18	3
COc1ccc2oc(C(=O)Nc3ccc(N4CCOCC4)cc3)c(C)c2c1	2	2	2	15	51*	21	2
COc1ccc(C(CNC(=O)C2CC(=O)N(Cc3ccccc3)C2)N2CCOCC2)cc1 (configuration not stated)	5	-4	-1	-1	3	x	x
CC(C)c1ccc(NC(=O)Nc2nc(C(N)COCc3ccccc3)cs2)cc1 (configuration not stated)	-67	4	-2	x	-17	x	x
COc1ccc(CC(=O)Nc2ccc(-c3noc(-c4cccc(OC)c4)n3)cc2)cc1	-4	-7	-1	11	61*	1	1
SMILES	SUMO1-SIM PPI	STEP inh	LMPTP inh	Scp-1 inhibitor	DNMT1 inh	DNMT1 inh conf	DNMT1 interf
CC(C)NC(=O)CSc1nnc2sc3ccccc3n12	2	0	0	7	7	x	x
CN(C)c1cccc(C(=O)OCc2cc(=O)oc3cc(O)ccc23)c1	15	41*	22	62*	82*	8	2
Cn1nccc1C(=O)NC1CCCc2c1cnn2-c1ccc(C(C)(C)C)cc1 (configuration not stated)	3	1	2	-7	-3	x	x
CCCn1c(N)c(C(=O)CSc2nnc(C3CC3)n2C2CC2)c(=O)[nH]c1=O	1	-6	-1	11	8	x	x
COc1cccc2c1C1COC3C4CC(C(=O)O)C(C(C2)N13)N4C (configuration not stated)	-1	0	-1	0	1	x	x
NNC(=O)c1[nH]c(-c2ccccc2)cc1-c1ccccc1	-2	1	2	2	68*	4	5
CCOC(=O)C(Cc1ccnc2ccccc12)=NO	1	-4	2	-5	8	x	x
O=C1CC(NS(=O)(=O)c2cccnc2)CN1c1ccc(F)cc1 (configuration not stated)	2	0	0	4	1	x	x
Cc1cc(C)c(C)c(S(=O)(=O)N2CCN(c3ncnc4ccccc34)CC2)c1C	7	6	9	5	75*	0	2
CCCCCOc1ccc(C(=O)CCC(=O)NC(C)c2ccc(S(N)(=O)=O)cc2)cc1 (configuration not stated)	10	1	1	-4	75*	2	2
COc1ccc(S(=O)(=O)Nc2ccc3c(c2)C(=O)N([C@H](C)CO)C[C@H](C)[C@@H](CN(C)S(=O)(=O)c2ccccc2)O3)cc1	3	-1	0	-6	2	x	x
O=C(O)c1ccc(Cl)c(NCc2cccnc2)c1	8	-4	0	-2	0	x	x
COc1cc2ccc(CC(N)=O)cc2cc1OC	8	-1	22	x	52*	-1	-1
COc1ccc(OC)c(-n2c(SCC(=O)Nc3cccc(S(N)(=O)=O)c3)nc3ccccc3c2=O)c1	3	13	1	-4	67*	2	2
CCCNC(=O)c1ccc2c(=O)n3c(-c4ccc(C)cc4)csc3nc2c1	-20	1	-2	5	53*	13	-2
O=c1[nH]c(=S)[nH]c2c1C(C1CCCCC1)OC(C1CCCCC1)C2 (configuration not stated)	8	x	1	x	x	x	x
Cc1ccc(C(CCN(Cc2ccccc2)C(=O)c2ccco2)c2ccco2)cc1 (configuration not stated)	3	2	5	10	56*	17	-1

Compound activity as filed in PubChem BioAssay.
